Source: ChEMBL document CHEMBL1782031, “Urea/thiourea derivatives of quinazolinone-lysine conjugates: synthesis and structure-activity relationships of a new series of antimicrobials” (2011)

Experiments:
Type in all cases: functional
Settings in all cases: read-out: DIZ
[1] = tested on: Bacillus subtilis; test: Antibacterial activity against Bacillus subtilis at 10 ug/disc after 24 hrs by disc diffusion method
Method in brief: (§1)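 Disc diffusion assay. Discs were held at 4 °C for 2 h so the compounds could diffuse, then incubated at 28 °C. Inhibition zone diameters were measured in mm after 24 h. Each compound was tested in triplicate.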

[2] = tested on: Pseudomonas fluorescens; test: Antibacterial activity against Pseudomonas fluorescens at 10 ug/disc after 24 hrs by disc diffusion method; method in brief: as §1
[3] = tested on: Escherichia coli; test: Antibacterial activity against Escherichia coli at 10 ug/disc after 24 hrs by disc diffusion method; method in brief: as §1
[4] = tested on: Xanthomonas oryzae; test: Antibacterial activity against Xanthomonas oryzae at 10 ug/disc after 24 hrs by disc diffusion method
[5] = Antibacterial activity against Xanthomonas campestris pvs. at 10 ug/disc after 24 hrs by disc diffusion method; method in brief: as §1

SMILES | zone of inhibition at 10 µg/disc [1] | zone of inhibition at 10 µg/disc [2] | zone of inhibition at 10 µg/disc [3] | zone of inhibition at 10 µg/disc [4] | zone of inhibition at 10 µg/disc [5]
CN[C@@H]1[C@H](O[C@H]2[C@H](O[C@H]3[C@H](O)[C@@H](O)[C@H](N=C(N)N)[C@@H](O)[C@@H]3N=C(N)N)O[C@@H](C)[C@]2(O)C=O)O[C@@H](CO)[C@H](O)[C@H]1O [STREPTOMYCIN] | 17 mm | 23 mm | 21 mm | – | –
CC(C)(C)OC(=O)NCCCC[C@H](NC(=O)CCCc1nc2ccccc2c(=O)[nH]1)C(=O)O | 9 mm | 11 mm | 10 mm | 11 mm | 12 mm
O=C(CCc1nc2ccccc2c(=O)[nH]1)N[C@@H](CCCCNC(=O)Nc1ccc(Cl)cc1)C(=O)O | 28 mm | 32 mm | 30 mm | 30 mm | 30 mm
O=C(CCc1nc2ccccc2c(=O)[nH]1)N[C@@H](CCCCNC(=O)Nc1cccc(F)c1)C(=O)O | 35 mm | 34 mm | 35 mm | 34 mm | 33 mm
COC(=O)[C@H](CCCCNC(=O)OC(C)(C)C)NC(=O)CCCc1nc2ccccc2c(=O)[nH]1 | 6 mm | 8 mm | 8 mm | 9 mm | 7 mm
COC(=O)[C@H](CCCCNC(=O)Nc1ccc(OC)cc1)NC(=O)CCc1nc2ccccc2c(=O)[nH]1 | 22 mm | 25 mm | 23 mm | 28 mm | 26 mm
CC(=O)NCCCC[C@H](NC(=O)CCCc1nc2ccccc2c(=O)[nH]1)C(=O)O | 10 mm | 10 mm | 11 mm | 12 mm | 14 mm
COC(=O)[C@H](CCCCNC(=O)Nc1ccc(OC)cc1)NC(=O)CCCc1nc2ccccc2c(=O)[nH]1 | 20 mm | 22 mm | 21 mm | 25 mm | 24 mm
COC(=O)[C@H](CCCCNC(=S)Nc1ccc(F)cc1C)NC(=O)CCc1nc2ccccc2c(=O)[nH]1 | 33 mm | 34 mm | 32 mm | 34 mm | 33 mm
COC(=O)[C@H](CCCCNC(=S)Nc1cccc(F)c1)NC(=O)CCc1nc2ccccc2c(=O)[nH]1 | 36 mm | 36 mm | 38 mm | 35 mm | 38 mm
O=C(CCCc1nc2ccccc2c(=O)[nH]1)N[C@@H](CCCCNC(=S)Nc1cccc(F)c1)C(=O)O | 34 mm | 32 mm | 32 mm | 34 mm | 33 mm
COC(=O)[C@H](CCCCNS(C)(=O)=O)NC(=O)CCCc1nc2ccccc2c(=O)[nH]1 | 11 mm | 11 mm | 9 mm | 11 mm | 12 mm
COC(=O)[C@H](CCCCNC(C)=O)NC(=O)CCCc1nc2ccccc2c(=O)[nH]1 | 8 mm | 7 mm | 9 mm | 8 mm | 6 mm
NCCCC[C@H](NC(=O)CCc1nc2ccccc2c(=O)[nH]1)C(=O)O | 8 mm | 10 mm | 9 mm | 9 mm | 10 mm
COC(=O)[C@H](CCCCNC(=S)Nc1ccccc1C)NC(=O)CCc1nc2ccccc2c(=O)[nH]1 | 23 mm | 24 mm | 22 mm | 26 mm | 27 mm
CS(=O)(=O)NCCCC[C@H](NC(=O)CCCc1nc2ccccc2c(=O)[nH]1)C(=O)O | 12 mm | 12 mm | 11 mm | 10 mm | 11 mm
Cc1ccccc1NC(=S)NCCCC[C@H](NC(=O)CCc1nc2ccccc2c(=O)[nH]1)C(=O)O | 23 mm | 25 mm | 23 mm | 28 mm | 28 mm
COC(=O)[C@H](CCCCNC(=S)Nc1cccc(F)c1)NC(=O)CCCc1nc2ccccc2c(=O)[nH]1 | 34 mm | 33 mm | 35 mm | 36 mm | 34 mm

SMILES | zone of inhibition at 10 µg/disc [1] | zone of inhibition at 10 µg/disc [2] | zone of inhibition at 10 µg/disc [3] | zone of inhibition at 10 µg/disc [4] | zone of inhibition at 10 µg/disc [5]
CS(=O)(=O)NCCCC[C@H](NC(=O)CCc1nc2ccccc2c(=O)[nH]1)C(=O)O | 9 mm | 12 mm | 9 mm | 10 mm | 10 mm
NCCCC[C@H](NC(=O)CCCc1nc2ccccc2c(=O)[nH]1)C(=O)O | 14 mm | 12 mm | 10 mm | 12 mm | 13 mm
COC(=O)[C@H](CCCCNS(C)(=O)=O)NC(=O)CCc1nc2ccccc2c(=O)[nH]1 | 8 mm | 9 mm | 6 mm | 11 mm | 8 mm
COC(=O)[C@H](CCCCNC(=O)Nc1cccc(F)c1)NC(=O)CCCc1nc2ccccc2c(=O)[nH]1 | 36 mm | 34 mm | 35 mm | 35 mm | 36 mm
COC(=O)[C@H](CCCCNC(=S)Nc1ccccc1C)NC(=O)CCCc1nc2ccccc2c(=O)[nH]1 | 22 mm | 23 mm | 23 mm | 24 mm | 25 mm
O=C(CCc1nc2ccccc2c(=O)[nH]1)N[C@@H](CCCCNC(=S)Nc1cccc(F)c1)C(=O)O | 36 mm | 34 mm | 38 mm | 36 mm | 36 mm
CN(C)[C@@H]1C(O)=C(C(N)=O)C(=O)[C@@]2(O)C(O)=C3C(=O)c4c(O)cccc4[C@@](C)(O)[C@H]3C[C@@H]12 [TETRACYCLINE] | – | – | – | 18 mm | 19 mm
Cc1cc(F)ccc1NC(=S)NCCCC[C@H](NC(=O)CCc1nc2ccccc2c(=O)[nH]1)C(=O)O | 34 mm | 35 mm | 33 mm | 35 mm | 34 mm
COc1ccc(NC(=O)NCCCC[C@H](NC(=O)CCCc2nc3ccccc3c(=O)[nH]2)C(=O)O)cc1 | 22 mm | 23 mm | 24 mm | 26 mm | 25 mm
O=C(CCCc1nc2ccccc2c(=O)[nH]1)N[C@@H](CCCCNC(=O)Nc1cccc(F)c1)C(=O)O | 35 mm | 35 mm | 36 mm | 36 mm | 34 mm
Cc1cc(F)ccc1NC(=S)NCCCC[C@H](NC(=O)CCCc1nc2ccccc2c(=O)[nH]1)C(=O)O | 33 mm | 34 mm | 34 mm | 33 mm | 32 mm
COC(=O)[C@H](CCCCNC(=O)Nc1ccc(Cl)cc1)NC(=O)CCc1nc2ccccc2c(=O)[nH]1 | 24 mm | 29 mm | 28 mm | 29 mm | 28 mm
COC(=O)[C@H](CCCCNC(C)=O)NC(=O)CCc1nc2ccccc2c(=O)[nH]1 | 9 mm | 12 mm | 10 mm | 12 mm | 11 mm
Cc1ccccc1NC(=S)NCCCC[C@H](NC(=O)CCCc1nc2ccccc2c(=O)[nH]1)C(=O)O | 23 mm | 25 mm | 24 mm | 25 mm | 26 mm
COC(=O)[C@H](CCCCN)NC(=O)CCc1nc2ccccc2c(=O)[nH]1 | 6 mm | 10 mm | 8 mm | 10 mm | 9 mm
COC(=O)[C@H](CCCCN)NC(=O)CCCc1nc2ccccc2c(=O)[nH]1 | 10 mm | 10 mm | 9 mm | 12 mm | 12 mm
COC(=O)[C@H](CCCCNC(=S)Nc1ccc(F)cc1C)NC(=O)CCCc1nc2ccccc2c(=O)[nH]1 | 32 mm | 33 mm | 33 mm | 32 mm | 30 mm
CC(=O)NCCCC[C@H](NC(=O)CCc1nc2ccccc2c(=O)[nH]1)C(=O)O | 11 mm | 13 mm | 10 mm | 14 mm | 12 mm
